ChEMBL document CHEMBL1126043, “Novel thiazolidine-2,4-diones as potent euglycemic agents” (1992)

How the values were obtained:
Mus musculus [1] = assay: In vivo euglycemic activity (administered by oral gavage) in C57/6J-ob/ob mice measured by normalization of blood glucose levels at a dose of 5 mg/kg.; type: functional
Mus musculus [2] = assay: In vivo euglycemic activity of the compound (administered by oral gavage) in C57/6J-ob/ob mice is measured by normalization of blood glucose levels at a dose of 2.5(mg/kg); type: functional
Outline: (§1)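 Mice bled from retro-orbital sinus into tubes with 2% sodium heparin for baseline glucose, then dosed by oral gavage once daily for 4 days in 0.25% (w/v) methylcellulose in water, no pH adjustment (0.1 mL per 20 g). Bled 24 h after fourth dose. Samples centrifuged 2 min at 10000g. Plasma glucose measured by hexokinase UV method. Results scaled to vehicle (0%) and ciglitazone 50 mg/kg (100%).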

Mus musculus [3] = assay: In vivo euglycemic activity of the compound (administered by oral gavage) in C57/6J-ob/ob mice is measured by normalization of blood glucose levels at a dose of 0.25(mg/kg); type: functional; outline: as §1
Mus musculus [4] = assay: In vivo euglycemic activity (administered by oral gavage) in C57/6J-ob/ob mice by normalization of blood glucose levels at a dose of 0.5 mg/kg.; type: functional; outline: as §1
Mus musculus [5] = assay: In vivo euglycemic activity (administered by oral gavage) in C57/6J-ob/ob mice by normalization of blood glucose levels at a dose of 1 mg/kg.; type: functional; outline: as §1
Mus musculus [6] = assay: In vivo euglycemic activity of the compound (administered by oral gavage) in C57/6J-ob/ob mice is measured by normalization of blood glucose levels at a dose of 25(mg/kg); type: functional; outline: as §1
Mus musculus [7] = assay: In vivo euglycemic activity (administered by oral gavage) in C57/6J-ob/ob mice by normalization of blood glucose levels at a dose of 10 mg/kg.; type: functional; outline: as §1
Mus musculus [8] = assay: In vivo euglycemic activity of the compound (administered by oral gavage) in C57/6J-ob/ob mice is measured by normalization of blood glucose levels at a dose of 0.1(mg/kg); type: functional; outline: as §1
Mus musculus [9] = assay: In vivo euglycemic activity of the compound (administered by oral gavage) in C57/6J-ob/ob mice is measured by normalization of blood glucose levels at a dose of 0.05(mg/kg); type: functional; outline: as §1
Mus musculus [10] = assay: In vivo euglycemic activity of the compound (administered by oral gavage) in C57/6J-ob/ob mice is measured by normalization of blood glucose levels at a dose of 5(mg/kg)

Compound | Normalization (Mus musculus [1]) [%] | Normalization (Mus musculus [4]) [%] | Normalization (Mus musculus [5]) [%] | other results
Cc1oc(-c2ccccc2)nc1CNC(=O)c1ccc(CC2SC(=O)NC2=O)cc1 (centres undefined) | 50 | – | – | Normalization (Mus musculus [2]): 49%
Cc1ccc(-c2nc(CCC(=O)c3ccc(CC4SC(=O)NC4=O)cc3)co2)cc1 (centres undefined) | – | 0 | – | Normalization (Mus musculus [3]): 15%
Cc1oc(-c2cccs2)nc1CCC(=O)c1ccc(CC2SC(=O)NC2=O)cc1 (centres undefined) | – | 71 | 84 | Normalization (Mus musculus [3]): 27%
O=C1NC(=O)C(Cc2ccc3c(c2)CCC(Cc2ccccc2)C3=O)S1 (centres undefined) | 39 | – | – | Normalization (Mus musculus [6]): 47%; Normalization (Mus musculus [7]): 54%
Cc1oc(-c2ccccc2)nc1CCC(O)c1ccc(CC2SC(=O)NC2=O)cc1 (centres undefined) | – | 100 | – | Normalization (Mus musculus [8]): 93%; Normalization (Mus musculus [3]): 85%; Normalization (Mus musculus [9]): 72%
CO/N=C(\CCc1nc(-c2ccccc2)oc1C)c1ccc(CC2SC(=O)NC2=O)cc1 (centres undefined) | 100 | – | 0 | –
Cc1oc(-c2ccccc2)nc1CCCc1ccc(CC2SC(=O)NC2=O)cc1 (centres undefined) | – | 37 | – | –
O=C1NC(=O)C(Cc2ccc(C(=O)/C=C/c3ccccc3)cc2)S1 (centres undefined) | 23 | – | – | Normalization (Mus musculus [6]): 99%; Normalization (Mus musculus [7]): 65%
COc1ccccc1/C=C/C(=O)c1ccc(CC2SC(=O)NC2=O)cc1 (centres undefined) | – | – | – | Normalization (Mus musculus [10]): 50%; Normalization (Mus musculus [7]): 66%
O=C1NC(=O)C(Cc2ccc(C(=O)CCc3csc(-c4ccccc4)n3)cc2)S1 (centres undefined) | 91 | – | – | Normalization (Mus musculus [2]): 48%
Cc1oc(-c2ccccc2)nc1CCC(=O)c1ccc(CC2SC(=O)NC2=O)cc1 (centres undefined) [DARGLITAZONE] | 100 | 97 | 100 | Normalization (Mus musculus [8]): 83%; Normalization (Mus musculus [7]): 100%; Normalization (Mus musculus [3]): 88%; Normalization (Mus musculus [2]): 88%
Cc1oc(-c2ccc3ccccc3c2)nc1CCS(=O)(=O)c1ccc(CC2SC(=O)NC2=O)cc1 (centres undefined) | 0 | – | – | Normalization (Mus musculus [2]): 0%
O=C1NC(=O)C(Cc2ccc(CCCc3ccccc3)cc2)S1 (centres undefined) | 46 | – | – | Normalization (Mus musculus [6]): 73%; Normalization (Mus musculus [7]): 77%
Cc1oc(-c2ccccc2)nc1CN(c1ccccc1)S(=O)(=O)c1ccc(CC2SC(=O)NC2=O)cc1 (centres undefined) | – | – | – | Normalization (Mus musculus [2]): 32%
COc1c(C)cc(-c2nc(CCC(=O)c3ccc(CC4SC(=O)NC4=O)cc3)c(C)o2)cc1C (centres undefined) | – | 100 | 100 | Normalization (Mus musculus [8]): 75%
O=C1NC(=O)C(Cc2ccc(C(=O)/C=C/c3ccc(OCc4ccccc4)cc3)cc2)S1 (centres undefined) | 64 | – | – | Normalization (Mus musculus [6]): 96%; Normalization (Mus musculus [7]): 57%
Cc1oc(-c2ccccc2)nc1CCSc1ccc(CC2SC(=O)NC2=O)cc1 (centres undefined) | – | 0 | – | –
Cc1ccc(-c2nc(CCC(=O)c3ccc(CC4SC(=O)NC4=O)s3)c(C)o2)cc1 (centres undefined) | – | 27 | 100 | –
Cc1nc(-c2ccccc2)c(CCC(=O)c2ccc(CC3SC(=O)NC3=O)cc2)s1 (centres undefined) | 61 | – | – | Normalization (Mus musculus [2]): 0%
Cc1ccc(-c2nc(CCC(=O)c3ccc(/C=C4\SC(=O)NC4=O)cc3)c(C)o2)o1 | – | 1 | 76 | –
O=C1NC(=O)C(Cc2ccc(C(=O)/C=C/c3ccccc3O)cc2)S1 (centres undefined) | – | – | – | Normalization (Mus musculus [6]): 0%
Cc1oc(-c2ccccc2)nc1CCC(O)c1ccc(CC2SC(=O)NC2=O)s1 (centres undefined) | 100 | – | 23 | –
O=C1NC(=O)C(Cc2ccc(C(=O)/C=C/c3ccc(-c4ccccc4)cc3)cc2)S1 (centres undefined) | – | – | – | Normalization (Mus musculus [6]): 65%; Normalization (Mus musculus [7]): 56%
Cc1oc(-c2ccccc2)nc1CN(C)C(=O)c1ccc(CC2SC(=O)NC2=O)cc1 (centres undefined) | 83 | – | – | Normalization (Mus musculus [2]): 0%
O=C1NC(=O)C(Cc2ccc(C(=O)CCc3ccccc3)cc2)S1 (centres undefined) | 53 | – | – | Normalization (Mus musculus [6]): 93%; Normalization (Mus musculus [7]): 81%

Compound | Normalization (Mus musculus [1]) [%] | Normalization (Mus musculus [4]) [%] | Normalization (Mus musculus [5]) [%] | other results
Cc1oc(-c2ccccc2)nc1CCC(=O)c1ccc(CC2SC(=O)NC2=O)s1 (centres undefined) | 100 | – | 37 | Normalization (Mus musculus [2]): 99%
Cc1oc(-c2ccccc2)nc1CC(=O)Nc1ccc(CC2SC(=O)NC2=O)cc1 (centres undefined) | 64 | – | – | Normalization (Mus musculus [2]): 16%
Cc1cc(-c2nc(CCC(=O)c3ccc(CC4SC(=O)NC4=O)cc3)c(C)o2)cc(C)c1O (centres undefined) | – | 30 | 100 | –
Cc1oc(-c2ccc3ccccc3c2)nc1CCC(=O)c1ccc(/C=C2\SC(=O)NC2=O)cc1 | – | 38 | 90 | –
COc1ccc(-c2nc(CCC(=O)c3ccc(CC4SC(=O)NC4=O)cc3)c(C)o2)cc1 (centres undefined) | – | 43 | 95 | –
Cc1oc(-c2ccccc2)nc1CCS(=O)(=O)c1ccc(CC2SC(=O)NC2=O)cc1 (centres undefined) | 69 | – | 11 | –
Cc1oc(-c2ccccc2)nc1C/C=C/c1ccc(CC2SC(=O)NC2=O)cc1 (centres undefined) | – | 84 | – | Normalization (Mus musculus [8]): 29%; Normalization (Mus musculus [3]): 74%
Cc1ccc(-c2nc(CCC(=O)c3ccc(/C=C4\SC(=O)NC4=O)cc3)c(C)o2)cc1 | – | 27 | 0 | –
O=C1NC(=O)C(Cc2ccc(C(=O)CCc3coc(-c4ccccc4)n3)cc2)S1 (centres undefined) | – | 30 | – | Normalization (Mus musculus [3]): 52%
Cc1oc(-c2ccc(C(F)(F)F)cc2)nc1CCC(=O)c1ccc(/C=C2\SC(=O)NC2=O)cc1 | – | 28 | 58 | –
Cc1ccc(-c2nc(C/C=C/c3ccc(CC4SC(=O)NC4=O)s3)c(C)o2)cc1 (centres undefined) | – | 73 | 98 | Normalization (Mus musculus [3]): 64%; Normalization (Mus musculus [2]): 90%
Cc1oc(-c2ccccc2)nc1CCC(=O)c1ccc(/C=C2\SC(=O)NC2=O)cc1 | – | 81 | 84 | Normalization (Mus musculus [8]): 43%
Cc1oc(-c2ccccc2)nc1CC/C(=N\O)c1ccc(CC2SC(=O)NC2=O)cc1 (centres undefined) | 100 | 0 | 99 | –
Cc1ccc(-c2nc(CCC(=O)c3ccc(CC4SC(=O)NC4=O)cc3)c(C)o2)o1 (centres undefined) | – | 68 | – | Normalization (Mus musculus [8]): 47%; Normalization (Mus musculus [3]): 87%
Cc1oc(-c2ccc(Cl)cc2)nc1CCC(=O)c1ccc(CC2SC(=O)NC2=O)s1 (centres undefined) | – | – | 51 | Normalization (Mus musculus [2]): 100%
Cc1oc(-c2ccc(C(F)(F)F)cc2)nc1CCC(=O)c1ccc(CC2SC(=O)NC2=O)cc1 (centres undefined) | – | 69 | 86 | Normalization (Mus musculus [8]): 88%; Normalization (Mus musculus [3]): 81%
Cc1oc(-c2ccco2)nc1CCC(=O)c1ccc(/C=C2\SC(=O)NC2=O)cc1 | – | – | 55 | –
Cc1ccc(-c2nc(CCC(=O)c3ccc(CC4SC(=O)NC4=O)s3)co2)cc1 (centres undefined) | – | – | 10 | Normalization (Mus musculus [2]): 0%
Cc1nc(-c2ccccc2)sc1CCC(=O)c1ccc(CC2SC(=O)NC2=O)cc1 (centres undefined) | 75 | – | – | Normalization (Mus musculus [2]): 33%
O=C1NC(=O)C(Cc2ccc3c(c2)CCC(Cc2ccccc2)O3)S1 (centres undefined) | 48 | – | – | Normalization (Mus musculus [6]): 91%; Normalization (Mus musculus [7]): 70%
Cc1oc(-c2ccc(O)cc2)nc1CCC(=O)c1ccc(CC2SC(=O)NC2=O)cc1 (centres undefined) | – | – | 0 | –
Cc1ccc(-c2nc(CCC(=O)c3ccc(/C=C4\SC(=O)NC4=O)cc3)co2)cc1 | – | – | 53 | –
Cc1oc(-c2ccc(C(F)(F)F)cc2)nc1CCC(=O)c1ccc(CC2SC(=O)NC2=O)s1 (centres undefined) | – | 27 | 78 | –
COCc1ccc(/C=C/C(=O)c2ccc(CC3SC(=O)NC3=O)cc2)cc1 (centres undefined) | – | – | – | Normalization (Mus musculus [6]): 0%
